Experimental data taken from paper PMC3579768 (Biochemistry, 2012).
Bridge positions count the residues as written; N and C are the ends. Ends that are not written are not given here.

Experiments:
[1] = Sedimentation equilibrium analytical ultracentrifugation; format: physicochemical
Method in brief: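 Absorbance optics at 280 nm, 20 °C, An-50 Ti rotor. Samples were 400 μL of the oxidized peptide in 10 mM sodium phosphate, pH set with 1 N HCl: pH 8 (183, 230, 283 μM), pH 7 (165–288 μM), pH 6 (210, 330 μM), pH 4 (236, 288 μM), pH 2 (189, 238, 293 μM). Buffer viscosity, density and partial specific volume were computed for 20 °C.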

NMR relaxation = format: physicochemical; conditions: 90:10 H2O/D2O
[2] = Sedimentation velocity analytical ultracentrifugation; format: physicochemical; conditions: for sedimentation coefficient (s20,w), DCDT+ analysis: 20 °C
Method in brief: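 An-50 Ti rotor, double-sector charcoal-epon cells, interference or absorbance optics. 400 μL peptide sample against buffer reference, prepared just before the run, pH set with 1 N HCl. Buffers: 10 mM sodium phosphate (pH 7, 6, 4, 2; NaCl 50, 150, 500 mM) and 20 mM Tris-HCl or HEPES pH 7, ± 50 mM MgCl2/CaCl2. Fitting used c(s) Lamm and g(s*) from 22–26 scans, with modelled monomer/dimer/tetramer S-values.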

HD5ox = conditions: SPR, pH 7.4, 150 mM NaCl; cited from earlier work
AUC = molecular target: the molecule itself; assay: AUC

Row | Molecule | best-fit molecular weight by sedimentation equilibrium ([1]; pH 2.0, 10 mM sodium phosphate buffer, 189-293 μM, 20 °C) | oligomeric molecular weight to which the sedimentation equilibrium fit converged ([1]; pH 4.0, 6.0 and 8.0, 10 mM sodium phosphate buffer) | molecular weight estimated from TRACT Tc (NMR relaxation; 340 μM 13C,15N-HD5ox, pH 4) | rotational correlation time Tc, [15N,1H]-TRACT method (NMR relaxation; 340 μM 13C,15N-HD5ox, pH 4 (TFA)) | oligomerization state under the NMR sample conditions (NMR relaxation; 340 μM, pH 4, unbuffered) | effect of Mg(II) and Ca(II) on the sedimentation coefficient ([2]; 50 mM MgCl2 or CaCl2 in 20 mM Tris-HCl or HEPES buffer, pH 7.0) | minimum frictional ratio (f/f0) ([2]; Equation 2, ssphere/s20,w, all buffers) | oligomeric form from comparison of experimental and calculated S-values ([2]; aqueous buffer at neutral pH, concentrations ≥30 μM) | sedimentation coefficient (s20,w), DCDT+ analysis ([2]; pH 2.0, 10 mM sodium phosphate buffer, 194 μM) | sedimentation coefficient (s20,w), DCDT+ analysis ([2]; pH 4.0, 10 mM sodium phosphate buffer, 131 μM) | sedimentation coefficient (s20,w), DCDT+ analysis ([2]; pH 6.0, 10 mM sodium phosphate buffer, 161 μM) | sedimentation coefficient (s20,w), DCDT+ analysis ([2]; pH 7.0, 10 mM sodium phosphate buffer) | effect of NaCl on the sedimentation coefficient ([2]; up to 500 mM NaCl, pH 7, 10 mM sodium phosphate buffer) | HD5ox concentration above which evidence for higher-order oligomers was reported (HD5ox) | Kd (AUC) | stoichiometry N (AUC)
1 | Human defensin 5 (ATCYCRTGRCATRESLSGVCEISGRLYRLCCR; disulfide 10-30, 5-20, 3-31; also: 15N or 13C,15N labelled in NMR samples) [HD5ox] | 7,079 Da | tetrameric | ca. 6.8 kDa | ca. 4.1 ns | dimer | negligible impact | ~ 1.2 | tetrameric | 1.0 S | 1.2 S | 1.6 S | 1.8 S | no effect | > 8 µM | – | –
2 | ATCYCRTGRCATRESLSGVCEISGRLYRLCCR (peptide, UniProt Q01523 63-94, looked up, disulfide 10-30, 5-20, 3-31; also: 15N or 13C,15N labelled in NMR samples) [Human defensin 5, oxidized form (HD5ox)] | – | – | – | – | – | – | – | – | – | – | – | – | – | – | < 30 µM | 4
